Measured values as given in ChEMBL document CHEMBL1177816, “Epsilon substituted lysinol derivatives as HIV-1 protease inhibitors” (Bioorg Med Chem Lett, 2010).

Columns and labels:
[1] = AUC in Beagle dog at 4 mg/kg, po; format: ADME, organism-based, Canis lupus familiaris; design: dose 4 mg/kg, route oral; conditions: plasma
How it was run: (§1)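 Beagle dogs received 4 mg/kg orally in PEG 400. Plasma drug levels (nM) were measured over 24 h, including the 24 h trough, and oral half-life was calculated from the plasma concentration profile.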

[2] = tested on: Human immunodeficiency virus 1; assay: Antiviral activity against HIV1 3B infected in human MT4 cells assessed as inhibition of viral spread after 3 days by p24 antigen ELISA in presence of 50% normal human serum; format: functional
How it was run: (§2)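 MT-4 cells kept in RPMI 1640 with 10% heat-inactivated FBS were infected en masse with HIV-1 IIIb at multiplicity 0.01 for 24 h, then washed and plated. Serial twofold inhibitor dilutions were added and cultures ran 3 more days. Spread was read by p24 core antigen ELISA. Line 2 used 10% FBS; line 3 used cells resuspended in 50% normal human serum, giving a serum-adjusted IC95.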

[3] = tested on: Human immunodeficiency virus 1; assay: Antiviral activity against HIV1 3B infected in human MT4 cells assessed as inhibition of viral spread after 3 days by p24 antigen ELISA in presence of 10% fetal bovine serum; format: functional; how it was run: as §2
Protease = Protease (Human immunodeficiency virus 1, UniProt Q9YQ12); assay: Inhibition of HIV1 protease
Chain of Protease (Q9YQ12 whole entry): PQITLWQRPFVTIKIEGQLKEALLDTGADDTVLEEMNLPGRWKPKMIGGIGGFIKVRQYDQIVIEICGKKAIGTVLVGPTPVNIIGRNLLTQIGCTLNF

[4] = Trough plasma concentration in Beagle dog at 4 mg/kg after 24 hrs; format: ADME, organism-based, Canis lupus familiaris; design: dose 4 mg/kg; how it was run: as §1
[5] = Half life in Beagle dog at 4 mg/kg, po; format: ADME, organism-based, Canis lupus familiaris; design: dose 4 mg/kg, route oral; conditions: in vivo; how it was run: as §1

Compound | AUC [1] [µM·h] | Virucidal [2] [nM] | Inhibition of viral spread [3] [nM] | IC50 (Protease) [nM] | concentration at 24 h [4] [nM] | half-life [5] [min]
CC[C@@H](CCC[C@@H](CO)N(CCC(C)C)S(=O)(=O)c1ccc(N)cc1)NC(=O)[C@@H](NC(=O)OC)C(c1ccccc1)c1ccccc1 | 1.05 | 74 | 10 | 0.016 | 5.1 | 360
CCC[C@@H](CCC[C@@H](CO)N(CCC(C)C)S(=O)(=O)c1ccc(N)cc1)NC(=O)[C@@H](NC(=O)OC)C(c1ccccc1)c1ccccc1 | – | – | 56 | 0.1 | – | –
COC(=O)N[C@H](C(=O)N[C@H](CO)CCC[C@@H](CO)N(CCC(C)C)S(=O)(=O)c1ccc(N)cc1)C(c1ccccc1)c1ccccc1 | – | – | 230 | 0.013 | – | –
COC(=O)N[C@H](C(=O)N[C@@H](C)CCC[C@@H](CO)N(CCC(C)C)S(=O)(=O)c1ccc(N)cc1)C(c1ccccc1)c1ccccc1 | 0.32 | 120 | 6.6 | – | 2 | –
COC(=O)N[C@H](C(=O)NCCCC[C@@H](CO)N(CCC(C)C)S(=O)(=O)c1ccc(N)cc1)C(c1ccccc1)c1ccccc1 | – | 130 | 12 | 0.03 | – | –
COC(=O)N[C@H](C(=O)N[C@H](C)CCC[C@@H](CO)N(CCC(C)C)S(=O)(=O)c1ccc(N)cc1)C(c1ccccc1)c1ccccc1 | – | – | 98 | 0.4 | – | –
COC(=O)N[C@H](C(=O)NCCCC[C@@H](CO)N(CC(C)C)S(=O)(=O)c1ccc(N)cc1)C(c1ccccc1)c1ccccc1 [PPL-100] | – | – | – | 0.5 | – | –
COC(=O)N[C@H](C(=O)N[C@@H](CCC[C@@H](CO)N(CCC(C)C)S(=O)(=O)c1ccc(N)cc1)C(C)C)C(c1ccccc1)c1ccccc1 | – | – | 37 | 0.1 | – | –
